Measured values from paper PMC7397737 (Chemical research in toxicology, 2019).
“And” between values parts separate entries of the source, which are not always exact repeats. Equal values may be shown once. Values belong to the molecule of their own block, whether it stands above or below them.

How the values were obtained:
[1] = tested on: C57BL/6J mice; experiment: Experiment 3: high-oleic acid diet with 1′-hydroxyelemicin in mice; format: in vivo, mouse; settings: high-oleic acid diet + 100 mg/kg 1′-hydroxyelemicin 3 days
[2] = tested on: CYPs in pooled mouse liver microsomes (MLMs); experiment: Chemical inhibition of 1′-hydroxyelemicin formation in liver microsomes; format: in vitro ADME; settings: 50 μM elemicin, MLMs 0.5 mg/mL, 40 min
[3] = tested on: C57BL/6J mice; experiment: Experiment 5: alpha-naphthoflavone with elemicin in mice; format: in vivo, mouse; settings: alpha-naphthoflavone 80 mg/kg/day i.p. + elemicin 500 mg/kg oral for 7 days
[4] = tested on: C57BL/6J mice; experiment: Experiment 4: SCD1 suppression by A939572 with 1′-hydroxyelemicin in mice; format: in vivo, mouse; settings: A939572 10 mg/kg/day i.p. + 100 mg/kg 1′-hydroxyelemicin
[5] = tested on: stearoyl-CoA desaturase 1 (SCD1); experiment: Hepatic Scd1 mRNA; format: in vivo, mouse; settings: for mRNA levels of Scd1 in liver: qPCR, vs control mice
How it was run: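 C57BL/6J mice (n = 6; n = 4 in SCD1-inhibitor study) gavaged with test compound 100 mg/kg every 24 h ×3, vehicle 0.5% CMC-Na. Where used, SCD1 inhibitor (DMSO/Tween 80/saline 1:2:97) was given i.p. twice daily, 10 mg/kg/day, starting before first dose. Liver flash-frozen. Western: RIPA/PMSF lysate, 10 μg protein, 10% SDS-PAGE, PVDF, ECL detection. mRNA by qRT-PCR.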

[6] = target: T1, human recombinant CYP1A1 (Homo sapiens, UniProt P04798); experiment: Kinetics of elemicin 1′-hydroxylation by recombinant CYP1A1; format: in vitro ADME
T1 sequence (P04798 1-512): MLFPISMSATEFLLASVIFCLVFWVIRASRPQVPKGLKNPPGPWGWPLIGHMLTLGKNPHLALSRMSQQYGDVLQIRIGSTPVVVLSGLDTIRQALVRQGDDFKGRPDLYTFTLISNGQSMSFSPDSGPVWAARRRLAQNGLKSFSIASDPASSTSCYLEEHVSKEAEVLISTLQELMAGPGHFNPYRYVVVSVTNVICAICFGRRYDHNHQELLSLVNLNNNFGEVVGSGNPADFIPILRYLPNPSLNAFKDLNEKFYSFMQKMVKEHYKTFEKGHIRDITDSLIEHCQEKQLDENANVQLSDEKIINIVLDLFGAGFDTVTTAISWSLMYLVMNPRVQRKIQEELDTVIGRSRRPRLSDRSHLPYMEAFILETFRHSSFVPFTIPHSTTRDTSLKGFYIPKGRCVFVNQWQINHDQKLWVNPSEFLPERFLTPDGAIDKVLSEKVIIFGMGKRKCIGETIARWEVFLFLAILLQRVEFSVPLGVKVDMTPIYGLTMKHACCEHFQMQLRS

[7] = target: T2, human recombinant CYP2A6 (Homo sapiens, UniProt P11509); experiment: Kinetics of elemicin 1′-hydroxylation by recombinant CYP2A6; format: in vitro ADME
T2 sequence (P11509 1-494): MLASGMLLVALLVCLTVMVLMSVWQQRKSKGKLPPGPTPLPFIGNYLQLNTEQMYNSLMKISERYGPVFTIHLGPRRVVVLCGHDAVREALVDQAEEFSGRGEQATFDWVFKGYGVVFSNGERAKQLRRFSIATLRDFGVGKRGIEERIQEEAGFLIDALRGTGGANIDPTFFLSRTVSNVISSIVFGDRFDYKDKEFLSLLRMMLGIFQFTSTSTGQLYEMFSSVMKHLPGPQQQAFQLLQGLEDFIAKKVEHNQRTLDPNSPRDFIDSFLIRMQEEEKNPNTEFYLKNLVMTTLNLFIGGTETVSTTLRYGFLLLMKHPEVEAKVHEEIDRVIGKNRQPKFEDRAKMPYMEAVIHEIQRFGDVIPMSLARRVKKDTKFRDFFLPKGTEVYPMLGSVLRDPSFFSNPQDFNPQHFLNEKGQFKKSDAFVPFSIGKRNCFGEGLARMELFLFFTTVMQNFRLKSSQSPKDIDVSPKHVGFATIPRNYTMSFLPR

[8] = tested on: C57BL/6J mice; experiment: Experiment 1: toxicity of elemicin in mice, 3 weeks; format: in vivo, mouse
[9] = tested on: C57BL/6J mice; experiment: Experiment 6: elemicin versus 1′-hydroxyelemicin toxicity at the same dose; format: in vivo, mouse
[10] = mouse, in vivo, 100 mg/kg
[11] = substrate: C=CCc1cc(OC)c(OC)c(OC)c1; experiment: Kinetics of elemicin 1′-hydroxylation by recombinant CYP1A1; format: in vitro ADME, human; settings: other: 1′-hydroxyelemicin formation from elemicin, mean ± SD
[12] = substrate: C=CCc1cc(OC)c(OC)c(OC)c1; experiment: Kinetics of elemicin 1′-hydroxylation by recombinant CYP2A6; format: in vitro ADME, human; settings: other: 1′-hydroxyelemicin formation from elemicin, mean ± SD
[13] = substrate: C=CCc1cc(OC)c(OC)c(OC)c1; experiment: Kinetics of elemicin 1′-hydroxylation by recombinant CYP2C19; format: in vitro ADME, human; settings: other: 1′-hydroxyelemicin formation from elemicin, mean ± SD
[14] = substrate: C=CCc1cc(OC)c(OC)c(OC)c1; experiment: Kinetics of elemicin 1′-hydroxylation by recombinant CYP1A2; format: in vitro ADME, human; settings: other: 1′-hydroxyelemicin formation from elemicin, mean ± SD
[15] = 500 mg/kg oral every 24 h for 3 weeks, vs control group
[16] = 500 mg/kg oral, 3 weeks, vs control group
[17] = elemicin 500 mg/kg oral, 3 weeks
[18] = 1′-hydroxyelemicin 100 mg/kg oral, 3 days

Molecule: CCCCCCCC/C=C\CCCCCCCC(=O)O [oleic acid]
16:1-LPC, 18:1-LPC and 18:2-LPC levels in plasma [1]: ameliorated the decrease
ratios of 18:1-LPC to 18:0-LPC and 16:1-LPC to 16:0-LPC in plasma [1]: increased to normal level
hepatic TG content ([1]; vs control mice): still higher than that of control mice
liver size ([1]; vs control mice): still higher than that of control mice

inhibitory effect against 1′-hydroxyelemicin generation ([2]; inhibitor 1 μM (CYP1A1/2)): relative higher inhibitory effects
Molecule: O=c1cc(-c2ccccc2)oc2c1ccc1ccccc12 [α-naphthoflavone]
elemicin-induced hepatomegaly [3]: significantly alleviate

levels of monounsaturated-LPCs in plasma ([4]; A + E′ group): further decreased
TG levels in plasma ([4]; A + E′ vs E′ group): markedly elevated
ratio of unsaturated-LPCs to saturated-LPCs ([4]; A + E′ vs E′ group): significantly reduced
Molecule: CNC(=O)c1cccc(NC(=O)N2CCC(Oc3ccccc3Cl)CC2)c1 [A939572]
SCD1 expression in liver (Western blot) ([5]; A939572 10 mg/kg/day i.p. + 100 mg/kg 1′-hydroxyelemicin, A + E′ group): significantly decreased

Molecule: C=CCc1cc(OC)c(OC)c(OC)c1 [elemicin, 3,4,5-trimethoxyallylbenzene]
Vmax [6]: 1.80 ± 0.045 nmol ● min^−1 nmol ● CYP^−1
in vitro catalytic efficiency ([6]; Vmax/Km × 1000 μL): 140.062 μL min^−1 nmol P450^−1
Vmax ([7]; 1′-hydroxyelemicin formation from elemicin, mean ± SD): 0.524 ± 0.110 nmol min^−1 nmol P450^−1
in vitro catalytic efficiency ([7]; Vmax/Km × 1000 μL): 0.520 μL min^−1 nmol P450^−1
histopathological analysis of hepatic tissue ([8]; 500 mg/kg oral every 24 h for 3 weeks, H&E): cytoplasmic pale staining, hepatocyte swelling and the cytoplasm seemed abnormal around the central vein
TG levels in liver [8, 15]: significantly elevated
TG levels in plasma [8, 15]: significantly elevated
liver weights (hepatic index) [8, 15]: increased
serum ALT [8, 15]: no significant changes
total plasma GSH and GSSG [8, 15]: reduced
ratios of 18:1-LPC to 18:0-LPC and 16:1-LPC to 16:0-LPC in plasma [8, 16]: dramatically reduced
saturated LPC (18:0-LPC) in plasma [8, 16]: significantly increased
unsaturated LPCs (18:1-, 18:2-, 16:1-, 20:4-LPC) in plasma [8, 16]: obviously reduced
hepatomegaly ([9]; 100 mg/kg for 3 days, mice): did not result in hepatomegaly
SCD1 protein in liver (Western blot) [5, 17]: decreased
mRNA levels of Scd1 in liver [5, 17]: clearly decreased

GSH adduct in urine [10]: observed in the urine
Molecule: C=CC(O)c1cc(OC)c(OC)c(OC)c1 (stereo not shown) [1′-hydroxyelemicin]
liver index compared with the same dose of elemicin ([9]; mouse, in vivo): higher
SCD1 protein in liver (Western blot) [5, 18]: decreased
mRNA levels of Scd1 in liver [5, 18]: clearly decreased

inhibitory effect against 1′-hydroxyelemicin generation ([2]; inhibitor 10 μM (CYP3A4)): relative higher inhibitory effects
Molecule: CC(=O)N1CCN(c2ccc(OCC3COC(Cn4ccnc4)(c4ccc(Cl)cc4Cl)O3)cc2)CC1 (stereo not shown) [ketoconazole]

B1: human recombinant CYP1A1 (Homo sapiens) (protein)
chain: T1 sequence (P04798 1-512)
Km [11]: 12.9 ± 1.26 µM and 12.880 ± 1.265 µM
kcat/Km [11]: 140 μL min^−1 nmol CYP^−1

B2: human recombinant CYP2A6 (Homo sapiens) (protein)
chain: T2 sequence (P11509 1-494)
Km [12]: 1007.000 ± 293.000 µM

B3: human recombinant CYP2C19 (Homo sapiens) (protein)
chain: MDPFVVLVLCLSCLLLLSIWRQSSGRGKLPPGPTPLPVIGNILQIDIKDVSKSLTNLSKIYGPVFTLYFGLERMVVLHGYEVVKEALIDLGEEFSGRGHFPLAERANRGFGIVFSNGKRWKEIRRFSLMTLRNFGMGKRSIEDRVQEEARCLVEELRKTKASPCDPTFILGCAPCNVICSIIFQKRFDYKDQQFLNLMEKLNENIRIVSTPWIQICNNFPTIIDYFPGTHNKLLKNLAFMESDILEKVKEHQESMDINNPRDFIDCFLIKMEKEKQNQQSEFTIENLVITAADLLGAGTETTSTTLRYALLLLLKHPEVTAKVQEEIERVIGRNRSPCMQDRGHMPYTDAVVHEVQRYIDLIPTSLPHAVTCDVKFRNYLIPKGTTILTSLTSVLHDNKEFPNPEMFDPRHFLDEGGNFKKSNYFMPFSAGKRICVGEGLARMELFLFLTFILQNFNLKSLIDPKDLDTTPVVNGFASVPPFYQLCFIPV
Km [13]: 43.430 ± 3.613 µM
kcat [13]: 0.00792 ± 0.0002 s⁻¹
kcat/Km [13]: 182 M⁻¹ s⁻¹

B4: human recombinant CYP1A2 (Homo sapiens) (protein)
chain: MALSQSVPFSATELLLASAIFCLVFWVLKGLRPRVPKGLKSPPEPWGWPLLGHVLTLGKNPHLALSRMSQRYGDVLQIRIGSTPVLVLSRLDTIRQALVRQGDDFKGRPDLYTSTLITDGQSLTFSTDSGPVWAARRRLAQNALNTFSIASDPASSSSCYLEEHVSKEAKALISRLQELMAGPGHFDPYNQVVVSVANVIGAMCFGQHFPESSDEMLSLVKNTHEFVETASSGNPLDFFPILRYLPNPALQRFKAFNQRFLWFLQKTVQEHYQDFDKNSVRDITGALFKHSKKGPRASGNLIPQEKIVNLVNDIFGAGFDTVTTAISWSLMYLVTKPEIQRKIQKELDTVIGRERRPRLSDRPQLPYLEAFILETFRHSSFLPFTIPHSTTRDTTLNGFYIPKKCCVFVNQWQVNHDPELWEDPSEFRPERFLTADGTAINKPLSEKMMLFGMGKRRCIGEVLAKWEIFLFLAILLQQLEFSVPPGVKVDLTPIYGLTMKHARCEHVQARLRFSIN
Km [14]: 15.850 ± 3.067 µM
kcat [14]: 0.0067 ± 0.00035 s⁻¹
kcat/Km [14]: 423 M⁻¹ s⁻¹
